Assay results published in article PMC9301635 (ACS Omega, 2022).
Where two headings read alike, the source gives them in different places.

Tests used:
HCT116 cells [1] = assay: Caspase activation, ApoStat flow cytometry, HCT116; assay type: cell-based, human; conditions: IC50 dose, 72 h, fluorescence-labeled pan-caspase inhibitor
In short: (§1)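 Seeding in six-well plates was HCT116 2 × 10^5/well and SW480 1.5 × 10^5/well. Cells were exposed to test compound (DMSO vehicle, ≤0.1%) for 72 h. They were then stained with the FITC-labelled pan-caspase inhibitor ApoStat according to the manufacturer's protocol. The percentage of caspase-active cells was measured by flow cytometry. Data are representative of three independent experiments.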

HCT116 [2] = assay: Crystal violet; assay type: cell-based, human; conditions: read-out: IC50 HCT116 CV
In short: (§2)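 Cells were grown in RPMI-1640 with 10% FCS and antibiotics at 37 °C, 5% CO2. Seeding per well was CT26 4 × 10^3, HT-29 1.5 × 10^4, SW480 3 × 10^3 and HCT116 5 × 10^3, with overnight adherence. Test compound came from a 200 mM DMSO stock (≤0.1% DMSO final) and was applied at 0–200 μM for 72 h. Viability was read by MTT or crystal violet, in triplicate.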

HT29 [3] = assay: MTT viability test, HT29; assay type: cell-based, human; conditions: read-out: IC50 HT29 MTT
In short: as §2

ovine COX-1 = molecular target: T1, ovine COX-1 (Ovis aries, UniProt P05979); assay: COX Fluorescent Inhibitor Screening Assay Kit; assay type: biochemical; conditions: for % inhibition @ 100 μM COX-1: 100 μM compound
T1 sequence (P05979 25-600): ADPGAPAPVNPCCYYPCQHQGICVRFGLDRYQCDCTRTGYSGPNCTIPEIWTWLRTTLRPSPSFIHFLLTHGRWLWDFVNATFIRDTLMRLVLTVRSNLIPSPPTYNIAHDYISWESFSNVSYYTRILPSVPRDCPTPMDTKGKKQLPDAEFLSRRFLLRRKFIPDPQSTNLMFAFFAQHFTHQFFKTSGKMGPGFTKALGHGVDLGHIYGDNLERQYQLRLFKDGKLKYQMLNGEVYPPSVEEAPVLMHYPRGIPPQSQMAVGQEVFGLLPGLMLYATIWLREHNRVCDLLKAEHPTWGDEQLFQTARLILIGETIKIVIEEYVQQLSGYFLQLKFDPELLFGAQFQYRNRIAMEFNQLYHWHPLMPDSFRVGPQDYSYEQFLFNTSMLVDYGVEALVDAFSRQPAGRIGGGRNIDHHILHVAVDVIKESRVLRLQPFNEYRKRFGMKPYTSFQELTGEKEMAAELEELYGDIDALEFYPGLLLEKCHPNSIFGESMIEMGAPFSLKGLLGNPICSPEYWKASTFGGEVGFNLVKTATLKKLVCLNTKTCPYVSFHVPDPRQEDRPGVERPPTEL

CT26 [4] = assay: Crystal violet; assay type: cell-based, mouse; conditions: read-out: IC50 CT26 CV
In short: as §2

[5] = tested on: human breast, bladder, and non-small lung cancer cell lines; conditions: read-out: cytotoxic potential; literature data; cited from earlier work
HT29 [6] = assay: Crystal violet; assay type: cell-based, human; conditions: read-out: IC50 HT29 CV
In short: as §2

HCT116 [7] = assay: MTT viability test, HCT116; assay type: cell-based, human; conditions: read-out: IC50 HCT116 MTT
In short: as §2

human COX-2 = molecular target: T2, human COX-2 (Homo sapiens, UniProt P35354); assay: biochemical; assay type: biochemical; conditions: for % inhibition @ 100 μM COX-2: 100 μM compound
T2 sequence (P35354 18-604): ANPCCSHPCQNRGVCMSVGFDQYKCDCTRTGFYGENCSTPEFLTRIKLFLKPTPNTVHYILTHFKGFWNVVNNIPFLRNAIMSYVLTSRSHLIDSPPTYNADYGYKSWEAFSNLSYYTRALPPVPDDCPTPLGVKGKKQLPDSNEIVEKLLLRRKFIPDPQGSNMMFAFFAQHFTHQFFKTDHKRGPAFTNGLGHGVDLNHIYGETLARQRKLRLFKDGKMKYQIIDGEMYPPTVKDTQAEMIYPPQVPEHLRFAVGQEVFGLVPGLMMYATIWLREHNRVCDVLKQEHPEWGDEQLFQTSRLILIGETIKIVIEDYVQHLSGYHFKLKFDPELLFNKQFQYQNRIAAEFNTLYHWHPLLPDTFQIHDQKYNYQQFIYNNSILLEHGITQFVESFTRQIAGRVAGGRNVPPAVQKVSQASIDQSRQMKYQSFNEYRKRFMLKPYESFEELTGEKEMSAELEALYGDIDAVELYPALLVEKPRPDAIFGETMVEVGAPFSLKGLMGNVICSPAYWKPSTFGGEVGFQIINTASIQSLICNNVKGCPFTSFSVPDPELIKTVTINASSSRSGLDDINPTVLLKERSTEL

SW480 cells [8] = assay: Caspase activation, ApoStat flow cytometry, SW480; assay type: cell-based, human; conditions: IC50 dose, 72 h, fluorescence-labeled pan-caspase inhibitor
In short: as §1

COX-1 = conditions: read-out: IC50(COX-1) literature value; in blood; cited from earlier work
SW480 [9] = assay: MTT viability test, SW480; assay type: cell-based, human; conditions: read-out: IC50 SW480 MTT
In short: as §2

CT26 [10] = assay: MTT viability test, CT26; assay type: cell-based, mouse; conditions: read-out: IC50 CT26 MTT
In short: as §2

SW480 [11] = assay: Crystal violet; assay type: cell-based, human; conditions: read-out: IC50 SW480 CV
In short: as §2

SW480 cells [12] = assay: Cell proliferation, CFSE flow cytometry, SW480; assay type: cell-based, human; conditions: SW480, IC50 dose, 72 h
In short: (§3)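 HCT116 (2 × 10^5/well) or SW480 (1.5 × 10^5/well) cells were prelabelled with 1 μM CFSE in six-well plates. They were then exposed to test compound in culture medium (≤0.1% DMSO) for 72 h. CFSE dilution was measured by flow cytometry. Data are representative of three independent experiments.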

HCT116 cells [13] = assay: Cell proliferation, CFSE flow cytometry, HCT116; assay type: cell-based, human; conditions: HCT116, IC50 dose, 72 h
In short: as §3

HCT116 cells [14] = assay: ROS/RNS production, DHR flow cytometry, HCT116; assay type: cell-based, human; conditions: HCT116, IC50 dose, 72 h
In short: (§4)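 HCT116 (2 × 10^5/well) and SW480 (1.5 × 10^5/well) cells in six-well plates were treated with test compound for 72 h. Treatment was in culture medium containing 1 μM dihydrorhodamine 123 (≤0.1% DMSO). Intracellular ROS/RNS was measured as fluorescence by flow cytometry. Data are representative of three independent experiments.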

SW480 cells [15] = assay: ROS/RNS production, DHR flow cytometry, SW480; assay type: cell-based, human; conditions: SW480, IC50 dose, 72 h
In short: as §4

Compound	IC50 (HCT116 [2]; 72 h, COX-2 –) [µM]	IC50 (HT29 [3]; 72 h, COX-2 +) [µM]	IC50 (CT26 [4]; 72 h, COX-2 +) [µM]	IC50 (HT29 [6]; 72 h, COX-2 +) [µM]	IC50 (HCT116 [7]; 72 h, COX-2 –) [µM]	IC50 (SW480 [9]; 72 h, COX-2 –) [µM]	IC50 (CT26 [10]; 72 h, COX-2 +) [µM]	IC50 (SW480 [11]; 72 h, COX-2 –) [µM]	% inhibition @ 100 μM COX-1 (ovine COX-1; no BSA) [%]	% inhibition @ 100 μM COX-2 (human COX-2; no BSA) [%]	caspase activation, % HCT116 cells (HCT116 cells [1]) [%]	caspase activation, % SW480 cells (SW480 cells [8]) [%]	further results
Cc1cccc(Nc2ccccc2C(=O)O)c1C [compound 1, Mefenamic acid, reference compound]											0.5	5.2	IC50 (HCT116 [2]; Homo sapiens, HCT-116, 72 h): 101 ± 6.5 µM; IC50 (HT29 [3]; Homo sapiens, HT-29, 72 h): > 200 µM; IC50 (ovine COX-1): 0.12 µM; inhibition plateau COX-1 (ovine COX-1; concentration range between 1 and 100 μM): around 60%; inhibition at 100 µM (ovine COX-1; read-out: % inhibition @ 100 μM COX-1): 59%; IC50 (CT26 [4]; Mus musculus, CT26, 72 h): 163 ± 2 µM; IC50 [5]: ~20 µM; IC50 (HT29 [6]; Homo sapiens, HT-29, 72 h): > 200 µM; IC50 (HCT116 [7]; Homo sapiens, HCT-116, 72 h): 96.2 ± 7.9 µM; IC50 COX-2 (human COX-2): no IC50 value could be determined; inhibition at 100 µM (human COX-2; read-out: % inhibition @ 100 μM COX-2): 20%; IC50 (COX-1): 1.94 µM; IC50 (SW480 [9]; Homo sapiens, SW480, 72 h): 104 ± 6.4 µM; IC50 (CT26 [10]; Mus musculus, CT26, 72 h): 114 ± 4.2 µM; IC50 (SW480 [11]; Homo sapiens, SW480, 72 h): 120 ± 6.1 µM
N-(1,2-Dicarba-closo-dodecaboran-9-yl)-2-benzoic acid [2c]	83.6 ± 3.8	183 ± 3.7	93.3 ± 5.7	> 200	74.6 ± 4.8	77.6 ± 0.1	61.6 ± 0.1	75.6 ± 4					
N-(1,2-Dicarba-closo-dodecaboran-9-yl)-2-benzonitrile [2b]	35.5 ± 3.1	45.6 ± 2.7	47.2 ± 2.3	> 200	34.4 ± 1.8	39 ± 1.2	38.3 ± 0.4	24 ± 0.8	32	28	1.1	3.2	cell division rate vs untreated cells (SW480 cells [12]): remarkably lower; cell division rate vs untreated cells (HCT116 cells [13]): remarkably lower; ROS/RNS production (HCT116 cells [14]): increased; ROS/RNS production (SW480 cells [15]): increased
N-(1,7-Dicarba-closo-dodecaboran-9-yl)-2-benzoic acid [3c]	147 ± 8.6	184 ± 4.5	160 ± 6.6	> 200	93.2 ± 7.6	90.6 ± 3.3	76.5 ± 2.8	117 ± 7.9	11				
N-(1,7-Dicarba-closo-dodecaboran-9-yl)-2-benzonitrile [3b]	31.8 ± 2.3	46.4 ± 2.9	37.4 ± 1.2	116 ± 2.2	28.2 ± 1.8	23.8 ± 2.1	22.4 ± 1.7	24.9 ± 1.8	22	13	5.6	6.8	cell division rate vs untreated cells (SW480 cells [12]): remarkably lower; cell division rate vs untreated cells (HCT116 cells [13]): remarkably lower

More lines, main results first:

IC50 (HCT116 [2]; 72 h, COX-2 –) [µM]	IC50 (HT29 [3]; 72 h, COX-2 +) [µM]	IC50 (CT26 [4]; 72 h, COX-2 +) [µM]	IC50 (HT29 [6]; 72 h, COX-2 +) [µM]	IC50 (HCT116 [7]; 72 h, COX-2 –) [µM]	IC50 (SW480 [9]; 72 h, COX-2 –) [µM]	IC50 (CT26 [10]; 72 h, COX-2 +) [µM]	IC50 (SW480 [11]; 72 h, COX-2 –) [µM]	% inhibition @ 100 μM COX-1 (ovine COX-1; no BSA) [%]	% inhibition @ 100 μM COX-2 (human COX-2; no BSA) [%]	Compound	caspase activation, % HCT116 cells (HCT116 cells [1]) [%]	caspase activation, % SW480 cells (SW480 cells [8]) [%]	further results
77.4 ± 3.4	165 ± 0.3	137 ± 3.1	> 200	67.6 ± 1.3	77.8 ± 0.4	72.6 ± 4.5	76.4 ± 3.5	7		N-(1,12-Dicarba-closo-dodecaboran-2-yl)-2-benzoic acid [4c]			
> 200	> 200	> 200	> 200	> 200	> 200	> 200	> 200	12		N-(1,12-Dicarba-closo-dodecaboran-2-yl)-2-benzonitrile [4b]			
115 ± 6	141 ± 7.8	150 ± 4.9	182 ± 1.7	129 ± 10	121 ± 4.5	167 ± 8.8	84 ± 3.3	83	76	Sodium rac-[N-(7,8-dicarba-closo-dodecaboran-6-yl)-2-benzonitrile] [compound 5]			IC50 (ovine COX-1; read-out: IC50 COX-1, no BSA): 40 µM; IC50 (human COX-2; read-out: IC50 COX-2, no BSA): 33 µM
